These results are taken from ChEMBL document CHEMBL4145583, “Neuroprotective Compound from an Endophytic Fungus, Colletotrichum sp. JS-0367” (J Nat Prod, 2018).

SMILES strings stand for the structures. Active and inactive are the calls of the source. The rule behind the calls is not given here.

For assay [1], the system named is HT-22. Briefly: Inhibition of glutamate-induced intracellular ROS generation in mouse HT22 cells at 50 to 100 uM after 8 hrs by DCF-DA probe based fluorescence microscopic analysis. It counts as functional, cell-based. The gist of the method: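 HT22 cells were seeded at 1 × 10^4 per well in DMEM/10% FBS at 37 °C, 5% CO2. They were exposed to 5 mM glutamate with or without compound for 8 h, loaded with 10 μM DCF-DA for 30 min and washed three times with PBS. DCF fluorescence was read at ex 495/em 517 nm on a plate reader and expressed against control; images were taken by fluorescence microscopy. Mean ± SEM.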

Assay [2] concerns HT-22. Briefly: Inhibition of glutamate-induced intracellular calcium level in mouse HT22 cells at 50 uM after 8 hrs by Flu-4 AM probe based fluorescence microscopic analysis relative to control. It is filed as functional. The procedure, abridged:
(§1)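 HT22 mouse hippocampal cells (DMEM, 10% FBS, penicillin/streptomycin, 37 °C, 5% CO2) were seeded at 5 × 10^4 cells/well and co-treated with 5 mM glutamate and the test agent for 8 h. They were then loaded with 2 μM Fluo-4 AM and rinsed with phenol-red-free medium. Fluorescence images were quantified as fold change versus untreated control cells (mean ± SEM).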
On the technique in general: A change in cytosolic calcium serves as a functional read-out for many receptors and channels.

The subject of assay [3] is HT-22. Briefly: Inhibition of glutamate-induced intracellular calcium level in mouse HT22 cells at 100 uM after 8 hrs by Flu-4 AM probe based fluorescence microscopic analysis relative to control. It counts as functional. The gist of the method:
as §1

The subject of assay [4] is HT-22. In words: Neuroprotective activity against glutamate-induced neuronal cell death in mouse HT22 cells assessed as increase in cell viability after 24 hrs by Ez-CyTox reagent based assay. It is filed as functional. The procedure, abridged: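 HT22 cells (DMEM/10% FBS, 37 °C, 5% CO2) were plated at 1 × 10^4 per well and left to adhere for 24 h. Glutamate (5 mM final) was added together with compounds for 24 h. EZ-Cytox reagent was applied for 30 min and absorbance read at 450 nm. Viability is given as % of untreated live control; mean ± SEM.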

Assay [5] in a line: Antioxidant activity assessed as DPPH radical scavenging activity at 100 uM. It is filed as functional.
Assay [6] is filed under the species Mus musculus. In words: Inhibition of glutamate-induced JNK phosphorylation in mouse HT22 cells at 50 to 100 uM after 8 hrs by Western blot analysis. It is filed as cell-based. The gist of the method:
(§2)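 Mouse hippocampal HT22 cells were grown in DMEM with 10% FBS and penicillin/streptomycin at 37 °C in 5% CO2. Cells were exposed to 5 mM glutamate plus 50 or 100 μM compound for 8 h, then lysed in RIPA buffer with protease inhibitors. Lysates were run on SDS-PAGE and transferred to PVDF. Membranes were blocked in 5% milk and probed for 1 h with p-/total ERK1/2, JNK, p38 and GAPDH antibodies. Chemiluminescent bands were quantified as fold of control; mean ± SEM.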
(In general: A western blot detects proteins with antibodies after separation by electrophoresis.)

Assay [7] can be described thus: Antioxidant activity assessed as DPPH radical scavenging activity. It counts as functional. Background: DPPH is a stable violet radical that fades when it is reduced.
For assay [8], the system named is HT-22. In words: Neuroprotective activity against glutamate-induced apoptotic cell death in mouse HT22 cells at 50 to 100 uM after 10 hrs by Alexa fluor-488 annexin V/PI staining based cytometric analysis. It is filed as functional. The procedure, abridged: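 HT22 cells were seeded at 2 × 10^5 per well and treated with 5 mM glutamate and 50 or 100 μM compound for 10 h. Cells were harvested, washed in PBS, and equal numbers were labelled with Alexa Fluor 488 annexin V in binding buffer for 20 min, then with propidium iodide. Cells were counted by image-based cytometry as % annexin V-positive; mean ± SEM.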

The test system of assay [9] is HT-22. Briefly: Neuroprotective activity against glutamate-induced neuronal cell death in mouse HT22 cells assessed as increase in cell viability at 50 to 100 uM after 24 hrs by microscopy. It counts as functional, cell-based.
In assay [10] the target is MAP kinase p38 (Mus musculus) (UniProt P47811+O08911+Q9WUI1+Q9Z1B7). In words: Inhibition of glutamate-induced p38 phosphorylation in mouse HT22 cells at 50 to 100 uM after 8 hrs by Western blot analysis. It counts as cell-based. The gist of the method:
as §2

Assay [11] addresses Mitogen-activated protein kinase 1 and 3 (ERK2 and ERK1) (Mus musculus) (UniProt P63085+Q63844). Briefly: Inhibition of glutamate-induced ERK1/2 phosphorylation in mouse HT22 cells at 50 to 100 uM after 8 hrs by Western blot analysis. It counts as cell-based. The procedure, abridged:
as §2

Mitogen-activated protein kinase 1 and 3 (ERK2 and ERK1) (Mus musculus), sequence (P63085 whole entry, looked up): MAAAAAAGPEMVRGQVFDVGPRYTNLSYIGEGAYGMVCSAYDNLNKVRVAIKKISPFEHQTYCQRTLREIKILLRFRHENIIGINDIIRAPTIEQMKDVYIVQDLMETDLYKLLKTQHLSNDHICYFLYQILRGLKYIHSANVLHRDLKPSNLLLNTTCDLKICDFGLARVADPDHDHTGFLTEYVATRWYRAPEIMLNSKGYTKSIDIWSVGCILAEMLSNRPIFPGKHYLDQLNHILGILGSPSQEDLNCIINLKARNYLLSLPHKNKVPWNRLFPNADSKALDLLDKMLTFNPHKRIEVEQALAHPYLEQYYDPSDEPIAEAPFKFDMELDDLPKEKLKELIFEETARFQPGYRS
Mitogen-activated protein kinase 1 and 3 (ERK2 and ERK1) (Mus musculus), sequence (Q63844 whole entry, looked up): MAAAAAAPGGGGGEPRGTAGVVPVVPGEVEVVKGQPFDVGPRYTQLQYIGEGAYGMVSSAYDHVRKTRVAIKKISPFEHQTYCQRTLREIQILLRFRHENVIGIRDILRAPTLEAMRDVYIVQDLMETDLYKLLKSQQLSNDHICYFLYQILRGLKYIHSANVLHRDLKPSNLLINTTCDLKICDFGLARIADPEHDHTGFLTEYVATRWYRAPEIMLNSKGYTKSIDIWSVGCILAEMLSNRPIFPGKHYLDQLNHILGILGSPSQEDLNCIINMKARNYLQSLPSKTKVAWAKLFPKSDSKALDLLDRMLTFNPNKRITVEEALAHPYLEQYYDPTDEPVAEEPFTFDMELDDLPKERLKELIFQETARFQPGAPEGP

The IC50 is the midpoint of a concentration-inhibition curve. For `COc1cc(C)cc2c1C(=O)c1c(cc(O)c(O)c1O)C2=O`, the inhibition entry in assay [1], in [6], in assay [10] and in assay [11] was “Active” throughout. Also, the “fold change (FC)” value in assay [2] came out at 1.4; in assay [3], 0.98. In addition, the figures for the Activity entry in assay [4], in [5] and in [7] were “Dose-dependent effect”, 70% and “Dose-dependent effect”, respectively. In addition, the IC50 in [7] was found to be 42.2 µM. In addition, the result in [8] and in assay [9] was Active.
